Experimental data pooled from the literature.
Protocols differ between the studies behind these lines.
Target: Tyrosine-protein kinase TXK (TXK, Homo sapiens, UniProt P42681)
Sequence (P42681 1-527, as in one of the studies): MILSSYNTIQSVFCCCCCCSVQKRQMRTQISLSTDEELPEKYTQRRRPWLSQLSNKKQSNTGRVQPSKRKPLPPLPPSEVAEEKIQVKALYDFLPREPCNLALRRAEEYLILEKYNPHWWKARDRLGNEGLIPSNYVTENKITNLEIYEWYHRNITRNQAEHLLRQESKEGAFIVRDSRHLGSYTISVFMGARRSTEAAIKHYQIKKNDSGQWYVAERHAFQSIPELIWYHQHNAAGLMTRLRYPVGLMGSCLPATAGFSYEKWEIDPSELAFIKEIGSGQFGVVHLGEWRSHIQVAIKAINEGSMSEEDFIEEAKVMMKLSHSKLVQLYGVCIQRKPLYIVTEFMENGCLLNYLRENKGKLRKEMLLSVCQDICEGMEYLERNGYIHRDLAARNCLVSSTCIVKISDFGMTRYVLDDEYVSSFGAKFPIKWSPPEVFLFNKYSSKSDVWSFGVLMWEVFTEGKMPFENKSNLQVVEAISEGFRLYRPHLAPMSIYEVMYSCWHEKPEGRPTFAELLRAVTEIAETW

Structure (SMILES)	assay	conditions	quantity	result
CCN(CC)c1ccc(C2=NNC(=O)CC2C)cc1[N+](=O)[O-] (stereo not shown)	enzyme activity, inhibitor	10 µM	remaining activity	84%
CCS(=O)(=O)c1cc2cc(C[C@](O)(CC(C)(C)c3ccc(F)cc3C(N)=O)C(F)(F)F)[nH]c2cn1	cell-free assay, competition with immobilised ligand	1 µM	remaining binding	90%
COc1cc2ncnc(Nc3ccc(Oc4ccccc4)c(C)c3C)c2cc1OC	enzyme activity, inhibitor	1 µM	inhibition	2%
CCOc1cc(-c2nncn2C)ccc1Nc1ncc2cc(C)nc(NCC(C)(C)C)c2n1	enzyme activity, inhibitor, FRET	1 µM	inhibition	< 15%
O=C1Nc2ccc(Cl)cc2C1=Cc1cc(Cl)c(O)c(Cl)c1	cell-free assay	0.5 µM	remaining signal	86.6%
Nc1ncnc2occ(-c3ccc(NC(=O)Nc4cc(C(F)(F)F)ccc4F)cc3)c12	enzyme activity, inhibitor	20 µM	remaining activity	14%
CCOC(=O)c1cc2cc(-c3cc(C(=O)NCc4ccc(C(=O)O)cc4)nn3C)ccc2[nH]1	binding, competition with immobilised ligand	0.1 µM	remaining binding	90%
O=C(Nc1cnn(-c2csc(C(=O)NC3COC3)c2)c1)Nc1c(F)cccc1Cl	enzyme activity, inhibitor	5 µM	remaining activity	90.8%
Cc1ccc(C(=O)NCc2ccsc2)cc1C#Cc1cn(C(C)C)c2ncnc(N)c12	enzyme activity, inhibitor	1 µM	activity vs control	36%
CCCS(=O)(=O)Nc1ccc(F)c(C(=O)c2c[nH]c3ncc(-c4ccc(Cl)cc4)cc23)c1F	enzyme activity, inhibitor	1 µM	inhibition	< 10%
NS(=O)(=O)c1cc(NC(=O)Cc2ccccc2)ccc1Oc1cccc(Cl)c1	binding, competition with immobilised ligand	1 µM	remaining binding	92%
Oc1ccc(-c2nc(-c3ccncc3)c(-c3ccc(F)cc3)[nH]2)cc1	cell-free assay	0.5 µM	remaining signal	78.5%
CCCCN(CCCC)C(=O)CN1C[C@@H](c2cc(OC)c3c(c2)OCO3)[C@H](C(=O)O)[C@H]1CC(C)(C)CCC	cell-free assay, competition with immobilised ligand	1 µM	remaining binding	100%
CC(C)(C)c1nc(-c2cccc(NS(=O)(=O)c3c(F)cccc3F)c2F)c(-c2ccnc(N)n2)s1	enzyme activity, inhibitor, radiometric	1 µM	remaining activity	88%
O=C1NC(=O)c2cc(Nc3ccc(F)cc3)c(Nc3ccc(F)cc3)cc21	cell-free assay	0.5 µM	remaining signal	84.1%
COc1cc(-c2cn(C3CCc4ccccc4N(CC(F)(F)F)C3=O)nn2)ccc1-n1ccc(C)n1 (stereo not shown)	binding, competition with immobilised ligand	1 µM	remaining binding	84%
CC(C)(O)[C@H]1CC[C@H](Nc2ccc3ncc(-c4cccc(C(F)(F)F)c4)n3n2)CC1	enzyme activity, inhibitor	1 µM	remaining activity	62.6%
Cn1nc(C(=O)NCc2ccc(C(=O)O)cc2)cc1-c1ccc2[nH]ccc2c1	binding, competition with immobilised ligand	0.1 µM	remaining binding	90%
O=C(Nc1cnn(-c2csc(C(=O)NC3COC3)c2)c1)Nc1ccccc1Cl	enzyme activity, inhibitor	5 µM	remaining activity	89.8%
